Results: PMC6130797 (ACS Omega, 2018)
Values joined by “and” are separate entries in the source; they are usually repeats but may differ in a detail not shown here. Equal values may be shown once. “Also recorded” adds a separate entry of the source. Read-outs that look alike come from different tables or passages of the source.

Columns and labels:
[1] = target: T1, hH2R (Homo sapiens, UniProt P25021); format: binding
[2] = target: T2, hH3R (Homo sapiens, UniProt Q9Y5N1); experiment: Radioligand competition binding with [3H]Nα-methylhistamine, Sf9 cell membranes
[3] = target: gpH1R (Cavia porcellus, UniProt P31389); experiment: Histamine H1 receptor assay on isolated guinea pig ileum
[4] = target: T3, hH4R (Homo sapiens, UniProt Q9H3N8); experiment: [35S]GTPγS binding assay, Sf9 cell membranes; format: biochemical
[5] = target: T1, hH2R; experiment: [35S]GTPγS binding assay, Sf9 cell membranes; format: biochemical
[6] = target: T3, hH4R; experiment: Radioligand competition binding with [3H]histamine, Sf9 cell membranes
[7] = target: T4, gpH2R (Cavia porcellus, UniProt P47747); experiment: biochemical; format: biochemical, guinea pig
Target sequence in this assay (P47747 whole entry): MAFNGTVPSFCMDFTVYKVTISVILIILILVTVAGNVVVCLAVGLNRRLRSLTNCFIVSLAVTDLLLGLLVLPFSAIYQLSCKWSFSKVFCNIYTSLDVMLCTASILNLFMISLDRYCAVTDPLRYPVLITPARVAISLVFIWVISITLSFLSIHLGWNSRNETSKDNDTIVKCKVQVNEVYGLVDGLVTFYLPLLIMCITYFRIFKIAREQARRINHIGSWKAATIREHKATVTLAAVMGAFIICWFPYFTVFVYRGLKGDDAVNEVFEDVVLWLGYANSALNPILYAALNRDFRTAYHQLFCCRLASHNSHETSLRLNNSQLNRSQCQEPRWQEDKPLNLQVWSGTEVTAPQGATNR
Target sequence in this assay (P63092 1-380 isoform P63092-2 partner): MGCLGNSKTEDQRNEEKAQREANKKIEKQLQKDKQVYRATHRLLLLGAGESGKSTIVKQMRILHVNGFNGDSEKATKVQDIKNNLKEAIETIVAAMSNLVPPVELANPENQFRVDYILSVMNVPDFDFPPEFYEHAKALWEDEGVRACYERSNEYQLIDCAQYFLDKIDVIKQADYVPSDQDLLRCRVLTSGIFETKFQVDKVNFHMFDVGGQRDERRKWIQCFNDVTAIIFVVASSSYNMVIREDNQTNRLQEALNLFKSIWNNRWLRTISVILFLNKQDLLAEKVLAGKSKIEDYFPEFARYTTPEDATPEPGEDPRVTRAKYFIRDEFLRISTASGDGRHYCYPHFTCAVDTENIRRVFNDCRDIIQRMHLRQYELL

[8] = target: hH1R (Homo sapiens, UniProt P35367); experiment: biochemical; format: binding
[9] = target: T4, gpH2R; parameters: species or system guinea pig
Target sequence in this assay (P47747 whole entry): as the sequence (P47747 whole entry) above

[10] = Chemical stability in binding buffer, RP-HPLC analysis; format: physicochemical; settings: binding buffer pH 7.4, 100 μM, room temperature, 12 months
Outline: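 Test compounds (dimeric bisalkylguanidines) were held at 100 μM in binding buffer (12.5 mM MgCl2, 1 mM EDTA, 75 mM Tris/HCl, pH 7.4) at room temperature for 12 months.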

[11] = target: rH2R (Rattus norvegicus, UniProt P25102); experiment: [35S]GTPγS binding assay, Sf9 cell membranes; format: biochemical
[12] = target: T2, hH3R; experiment: [35S]GTPγS binding assay, Sf9 cell membranes; format: biochemical
[13] = hH2R pKi, [3H]tiotidine (Kd […], c = 10 nM), mean ± SEM
[14] = hH3R pKi, [3H]Nα-methylhistamine (Kd 8.6 nM, c = 3 nM), mean ± SEM

T3 sequence (Q9H3N8 whole entry): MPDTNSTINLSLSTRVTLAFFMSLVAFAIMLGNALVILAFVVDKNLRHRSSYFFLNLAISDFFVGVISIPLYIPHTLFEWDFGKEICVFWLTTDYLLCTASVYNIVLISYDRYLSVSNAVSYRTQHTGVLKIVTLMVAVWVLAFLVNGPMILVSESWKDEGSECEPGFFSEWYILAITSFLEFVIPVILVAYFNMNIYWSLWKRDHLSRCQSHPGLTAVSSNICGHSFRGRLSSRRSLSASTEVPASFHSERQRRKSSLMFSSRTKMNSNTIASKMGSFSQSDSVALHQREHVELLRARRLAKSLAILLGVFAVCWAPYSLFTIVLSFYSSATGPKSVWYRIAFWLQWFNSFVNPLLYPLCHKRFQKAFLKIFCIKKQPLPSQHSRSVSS
T1 sequence (P25021 whole entry): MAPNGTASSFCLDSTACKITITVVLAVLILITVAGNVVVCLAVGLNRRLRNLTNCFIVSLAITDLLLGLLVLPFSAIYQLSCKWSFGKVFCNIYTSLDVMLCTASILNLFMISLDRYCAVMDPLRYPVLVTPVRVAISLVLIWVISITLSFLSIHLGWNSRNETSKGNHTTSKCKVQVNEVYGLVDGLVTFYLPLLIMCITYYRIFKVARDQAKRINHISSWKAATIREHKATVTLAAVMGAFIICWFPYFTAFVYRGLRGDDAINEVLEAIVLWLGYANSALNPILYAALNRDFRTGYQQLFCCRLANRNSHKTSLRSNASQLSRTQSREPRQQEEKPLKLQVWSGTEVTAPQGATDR
T1 sequence (P63092 1-380 isoform P63092-2 partner): as the sequence (P63092 1-380 isoform P63092-2 partner) above
Sequence of hH1R (P35367 whole entry): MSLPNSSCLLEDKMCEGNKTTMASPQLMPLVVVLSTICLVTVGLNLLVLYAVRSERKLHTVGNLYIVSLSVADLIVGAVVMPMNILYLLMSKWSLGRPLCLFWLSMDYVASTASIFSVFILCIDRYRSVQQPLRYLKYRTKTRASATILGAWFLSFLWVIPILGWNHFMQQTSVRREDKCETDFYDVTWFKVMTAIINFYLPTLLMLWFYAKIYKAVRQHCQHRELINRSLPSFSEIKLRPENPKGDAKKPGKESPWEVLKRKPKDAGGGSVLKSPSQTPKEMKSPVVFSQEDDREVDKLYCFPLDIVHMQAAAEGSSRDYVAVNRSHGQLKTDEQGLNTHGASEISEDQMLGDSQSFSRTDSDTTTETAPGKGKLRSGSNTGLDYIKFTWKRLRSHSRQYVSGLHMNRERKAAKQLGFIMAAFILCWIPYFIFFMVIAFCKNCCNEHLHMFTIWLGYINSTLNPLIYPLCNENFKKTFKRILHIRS
Sequence of gpH1R (P31389 whole entry): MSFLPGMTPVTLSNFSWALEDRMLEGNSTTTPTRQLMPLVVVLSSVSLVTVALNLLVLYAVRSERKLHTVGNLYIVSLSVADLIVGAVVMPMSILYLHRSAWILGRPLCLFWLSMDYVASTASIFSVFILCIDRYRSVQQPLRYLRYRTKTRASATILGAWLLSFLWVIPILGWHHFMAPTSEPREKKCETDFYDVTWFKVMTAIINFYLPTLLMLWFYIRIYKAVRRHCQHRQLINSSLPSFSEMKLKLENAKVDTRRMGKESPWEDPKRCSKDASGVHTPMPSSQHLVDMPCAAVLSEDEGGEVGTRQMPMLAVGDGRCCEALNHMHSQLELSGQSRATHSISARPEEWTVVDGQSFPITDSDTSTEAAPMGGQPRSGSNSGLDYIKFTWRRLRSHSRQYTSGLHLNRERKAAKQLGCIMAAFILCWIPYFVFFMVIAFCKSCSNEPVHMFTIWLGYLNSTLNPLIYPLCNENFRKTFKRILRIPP
T2 sequence (Q9Y5N1 whole entry): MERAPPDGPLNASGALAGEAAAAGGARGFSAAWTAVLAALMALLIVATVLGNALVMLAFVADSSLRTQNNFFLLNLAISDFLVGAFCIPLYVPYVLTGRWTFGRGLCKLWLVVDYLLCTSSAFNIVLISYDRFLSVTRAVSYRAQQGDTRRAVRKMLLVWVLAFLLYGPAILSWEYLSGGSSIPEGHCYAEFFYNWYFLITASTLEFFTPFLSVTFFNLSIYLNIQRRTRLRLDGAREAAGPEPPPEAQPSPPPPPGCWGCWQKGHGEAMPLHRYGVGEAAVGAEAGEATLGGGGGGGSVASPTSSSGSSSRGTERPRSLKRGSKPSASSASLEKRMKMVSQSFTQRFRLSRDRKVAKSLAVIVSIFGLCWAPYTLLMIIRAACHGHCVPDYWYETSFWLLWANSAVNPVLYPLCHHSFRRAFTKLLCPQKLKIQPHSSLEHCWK
Sequence of rH2R (P25102 whole entry): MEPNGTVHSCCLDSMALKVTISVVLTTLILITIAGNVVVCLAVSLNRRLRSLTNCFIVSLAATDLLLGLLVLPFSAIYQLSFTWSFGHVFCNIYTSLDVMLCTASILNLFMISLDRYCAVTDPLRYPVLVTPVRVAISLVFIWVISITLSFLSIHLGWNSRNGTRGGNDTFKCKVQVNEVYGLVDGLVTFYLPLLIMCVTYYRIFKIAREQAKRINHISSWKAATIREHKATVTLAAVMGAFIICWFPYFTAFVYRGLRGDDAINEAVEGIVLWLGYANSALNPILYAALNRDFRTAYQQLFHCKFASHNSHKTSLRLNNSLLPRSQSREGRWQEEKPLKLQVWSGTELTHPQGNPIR
Sequence of rH2R (P63092 1-380 isoform P63092-2 partner): as the sequence (P63092 1-380 isoform P63092-2 partner) above

## N=C(NCCCCCCCCCCCCNC(=N)NCCCc1c[nH]cn1)NCCCc1c[nH]cn1 [Compound 57, 1,1′-(Dodecane-1,12-diyl)bis{3-[3-(1H-imidazol-4-yl)propyl]guanidine}]
[1]; [13]
  Ki: 0.0389 µM
[2]; [14]
  Ki: 0.0162 µM
[3]
  Kb: 0.123 µM
[3]; guinea pig ileum, antagonism of histamine-induced contraction
  gpH1R pA2: 6.91
[4]
  Kb: 324 µM
  hH4R Emax: 0
[5]
  EC50: 0.0537 µM
  hH2R Emax: 0.52 ± 0.03
[6]; hH4R pKi
  Ki: 0.02 µM
[7]
  EC50: 0.0295 µM
  gpH2R Emax: 0.89 ± 0.07
[8]; hH1R pKi
  Ki: 0.355 µM
[9]
  EC50: 0.00776 µM
  gpH2R Emax: 0.63 and 0.63 ± 0.03
[10]
  chemical stability: excellent chemical stabilities; also recorded: no decomposition
[11]
  EC50: 0.0245 µM
  rH2R Emax: 0.80 and 0.80 ± 0.03
[12]
  Kb: 0.0468 µM
  hH3R Emax: 0

## N=C(NCCCCCCCCNC(=N)NCCCc1c[nH]cn1)NCCCc1c[nH]cn1 [Compound 5, 1,1′-(Octane-1,8-diyl)bis{3-[3-(1H-imidazol-4-yl)propyl]guanidine}]
[1]; Ki hH2R, bound stated
  Ki: < 0.1 µM
[1]; [13]
  Ki: 0.0891 µM
[2]; Ki hH3R, bound stated
  Ki: < 0.1 µM
[2]; [14]
  Ki: 0.0302 µM
[3]
  Kb: 1.7 µM
[4]
  Kb: 407 µM
  hH4R Emax: 0
[5]
  EC50: 0.166 µM
  hH2R Emax: 0.50 ± 0.03
[6]; Ki hH4R, bound stated
  Ki: < 0.1 µM
[6]; hH4R pKi
  Ki: 0.0871 µM
[7]
  EC50: 0.0251 µM
  gpH2R Emax: 0.95 and 0.95 ± 0.05
[8]; Ki hH1R, bound stated
  Ki: > 1 µM
[8]; hH1R pKi
  Ki: 3.16 µM
[9]
  EC50: 0.0105 µM
  gpH2R Emax: 0.91 and 0.91 ± 0.05
[11]
  EC50: 0.0661 µM
  rH2R Emax: 0.80 ± 0.01
[12]
  Kb: 0.135 µM
  hH3R Emax: 0

## Cc1nc(N)sc1CCCNC(=N)NCCCCCCCCNC(=N)NCCCc1sc(N)nc1C [Compound 58, 1,1′-(Octane-1,8-diyl)bis{3-[3-(2-amino-4-methylthiazol-5-yl)propyl]guanidine}]
[1]; Ki hH2R, bound stated
  Ki: < 0.1 µM
[1]; [13]
  Ki: 0.0468 µM
[1]; hH2R selectivity from radioligand binding
  difference in pKi (H2R) over pKi (H1,3,4R): at least 1.5 log units
[2]; Ki hH3R, bound stated
  Ki: > 1 µM
[4]
  hH4R Emax: 0
[5]
  EC50: 0.245 µM
  hH2R Emax: 0.33 ± 0.03
[6]; Ki hH4R, bound stated
  Ki: > 1 µM
[7]
  EC50: 0.0525 µM
  gpH2R Emax: 0.97 ± 0.06
[8]; Ki hH1R, bound stated
  Ki: > 1 µM
[8]; hH1R pKi
  Ki: > 3.16 µM
[9]
  gpH2R Emax: 0.78 ± 0.01
[10]
  chemical stability: excellent chemical stabilities; also recorded: no decomposition
[11]
  EC50: 0.148 µM
  rH2R Emax: 0.70 ± 0.04
[12]
  hH3R Emax: 0
